High-throughput results deposited in PubChem BioAssay by several laboratories.
HEK293 NFkB inh: lowers PMA/ionomycin-induced NF-kB signal in HEK293 cells; hit rate 0.21% among 62,000; inhibition, % at 3 µM; HEK-293 NF-kB luciferase reporter, luminescence;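 active means inhibition above the mean of all tested compounds plus 3 SD, cut at about 40% in these data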;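 further: 0% = stimulated DMSO wells and 100% = 10 µM reference inhibitor 5653914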
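Timing: 1 h pretreatment, 16 h stimulation, 37 °C; system: HEK-293 cells with stable firefly luciferase reporter driven by four HIV NF-kB elements; doses: 3 µM once, 0.30% DMSO; measured by: luciferase luminescence; control set: DMSO and 10 µM reference inhibitor; repeats: single test; reagent: PMA plus ionomycin mix as NF-kB-activating stimulus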
SK-BR-3 tox 24h: SK-BR-3 proliferation inhibitors | viability, % at 10 µM | hit rate 0.47% among 41,000 | SK-BR-3 viability, CellTiter-Glo ATP luminescence, 24 h; active compounds read low;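 active means viability at or below the median of all test compounds minus 3 SD, in both replicates if run twice, cut at about 45% in these data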;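 further: 100% = median untreated cell wells and 0% = median positive control drug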
Htt clearance: compounds clearing mutant huntingtin protein; AID 853; HeLa Exon1htt(103Q)mCFP, aggregate imaging; zero = plate's median compound well; inhibition, % at 1.5 µM; hit rate 0.42% among 47,000;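 active means inhibition of aggregate fluorescence above about 70%, also judged a hit by eye on the cell image, limit read from the data, passing the limit was not always enough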;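 further: cells exposed to compound for three days before fixation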
Jurkat viability: cytotoxicity toward Jurkat cells. hit rate 1.2% among 56,000. AID 463. inhibition, % at 4 µM. Jurkat E6.1 viability, ATP luminescence, 48 h;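 active means inhibition above the mean inhibition of all tested compounds plus 3 SD, cut at about 28% in these data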
Her2 expr inh: Her2 kinase expression inhibition; SKBR-3 HER2 protein level, AlphaScreen, 18-24 h; active compounds read low; AID 645; hit rate 0.69% among 65,000; HER2 level % of control, % at 10 µM; P04626;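 active means HER2 level under 5% of the carrier-only control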;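 further: 100% = DMSO carrier and 0% = 500 nM PU-H71 HSP90 inhibitor; lower value means stronger loss of Her2 protein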
Target sequence (P04626 whole entry, looked up): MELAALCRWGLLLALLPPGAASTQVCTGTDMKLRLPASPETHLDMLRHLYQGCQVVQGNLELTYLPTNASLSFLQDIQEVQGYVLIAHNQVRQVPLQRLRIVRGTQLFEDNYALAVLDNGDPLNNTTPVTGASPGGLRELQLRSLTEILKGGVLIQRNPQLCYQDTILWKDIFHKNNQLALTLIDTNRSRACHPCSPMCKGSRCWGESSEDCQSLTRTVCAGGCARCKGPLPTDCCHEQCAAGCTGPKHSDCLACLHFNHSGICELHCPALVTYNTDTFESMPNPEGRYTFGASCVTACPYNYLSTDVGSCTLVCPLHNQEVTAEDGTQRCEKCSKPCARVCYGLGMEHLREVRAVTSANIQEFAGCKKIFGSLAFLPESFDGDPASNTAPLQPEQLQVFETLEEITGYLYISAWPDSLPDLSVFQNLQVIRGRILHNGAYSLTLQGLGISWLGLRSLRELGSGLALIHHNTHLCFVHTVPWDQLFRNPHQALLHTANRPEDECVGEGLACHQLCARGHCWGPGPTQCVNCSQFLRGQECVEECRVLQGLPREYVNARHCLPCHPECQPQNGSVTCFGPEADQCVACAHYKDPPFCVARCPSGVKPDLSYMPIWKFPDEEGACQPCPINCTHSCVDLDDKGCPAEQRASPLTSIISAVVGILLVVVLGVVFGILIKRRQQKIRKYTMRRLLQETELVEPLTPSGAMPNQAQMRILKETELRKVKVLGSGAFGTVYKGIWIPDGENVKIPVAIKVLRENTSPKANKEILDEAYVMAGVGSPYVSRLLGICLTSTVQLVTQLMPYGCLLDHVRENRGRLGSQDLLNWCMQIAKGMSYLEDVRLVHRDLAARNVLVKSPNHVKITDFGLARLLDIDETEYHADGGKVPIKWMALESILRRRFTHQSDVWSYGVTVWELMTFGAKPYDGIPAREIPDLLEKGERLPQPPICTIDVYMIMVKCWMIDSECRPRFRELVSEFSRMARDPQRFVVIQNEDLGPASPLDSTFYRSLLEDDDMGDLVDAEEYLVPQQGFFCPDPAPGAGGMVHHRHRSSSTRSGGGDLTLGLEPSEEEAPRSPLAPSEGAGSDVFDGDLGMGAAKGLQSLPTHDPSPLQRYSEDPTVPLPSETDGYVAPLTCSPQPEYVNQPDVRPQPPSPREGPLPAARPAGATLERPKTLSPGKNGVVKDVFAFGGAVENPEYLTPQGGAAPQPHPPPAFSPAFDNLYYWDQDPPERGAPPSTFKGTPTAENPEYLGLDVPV
Starred values were filed as active, the others as inactive; . = not tested or not shown. Rows were chosen to be rich in hits. Some 1.9% of all compounds tested hit in one or more screens of this group.

SMILES | HEK293 NFkB inh | SK-BR-3 tox 24h | Htt clearance | Jurkat viability | Her2 expr inh
C=C(C)COc1ccc(-c2[nH]ncc2Oc2ccccc2OCC)c(O)c1 | 4 | 89 | . | -3 | -17*
CCOc1ccc(CC(=O)Nc2c(C(N)=O)oc3ccccc23)cc1OCC | 15 | 34* | . | -2 | 112
COc1ccccc1N1CCN(C(=O)CSc2nc(C)c(Cc3ccccc3)c(=O)[nH]2)CC1 | 22 | 79 | 80* | 1 | 90
CCOC(=O)C1CCN(C(=O)c2cccnc2Cl)CC1 | . | . | 10 | . | .
CCOC(=O)/C(C(C)=O)=C1/OC(=O)c2ccccc21 | . | . | 16 | . | .
COc1cc(C)c(Br)cc1S(=O)(=O)N1CCCC1 | 18 | 92 | 22 | 3 | 92
COCCn1cnc2c(c1=O)c1nc3ccccc3nc1n2/N=C/c1cccc(OC)c1OC | 17 | 72 | . | -7 | -0.7*
O=C1NCCCC2c3cc(O)c4ccccc4c3OC12N1CCCCC1 (configuration not stated) | 31 | 5.1* | -46 | 20 | 67
Cc1ccc(-c2csc3ncnc(Sc4nnc(CN5CCCCCC5=O)o4)c23)cc1 | 34 | . | . | 71* | -25*
c1ccc(Cc2cc(-c3ccccc3)on2)cc1 | . | . | 48 | . | .
CCOC(=O)CSc1nc(N)cc(=O)[nH]1 | 19 | 76 | . | 2 | 99
CCC1(C)OCC(Cn2c3ccccc3c3ccccc32)O1 (configuration not stated) | . | . | 2 | . | .
Cc1nn(Cc2n[nH]c(=S)n2Cc2ccccc2)c(C)c1Cl | . | . | 10 | . | .
CCCNc1nc2c(c(=O)n(C)c(=O)n2C)n1Cc1cccc(C)c1 | 21 | . | . | 59* | 128
CCOC(=O)Cc1cc(=O)[nH]c(Nc2nc3ccccc3o2)n1 | 16 | . | 12 | 2 | 94
O=C(Nc1ccc(Cl)cc1)Nc1ccc2c(c1)N1CCN=C1S2 | -4 | 89 | 2 | 10 | -8.2*
CCOC(=O)CSc1nc(C)cc(=O)[nH]1 | 17 | 98 | 71* | -4 | 58
O=C(Nc1cccc(C(=O)N2CCOCC2)c1)NC1CCCCC1 | 18 | 92 | 30 | -8 | -22*
CCOC(=O)c1ccc(N=c2sc(C(=O)OC)cc(=O)n2CCCN2CCOCC2)cc1 | 10 | . | . | 7 | 57
CCOc1ccc2nc(NC(=O)COC)sc2c1 | -18 | 78 | . | . | .
CCN(CC)CCNc1nc2cc(OC)c(OC)cc2c2nc(-c3ccccc3)nn12 | . | . | -2 | . | .
O=C(CCOc1ccccc1)NCC(c1ccco1)N1CCCCC1 (configuration not stated) | 17 | . | . | 3 | 108
CC1=C(C(=O)OCc2ccc3c(c2)OCO3)C(c2ccc(Cl)cc2)NC(=O)N1 (configuration not stated) | 67* | 82 | . | 78* | 20
Clc1ccc(C(c2nnnn2C2CCCC2)N2CCSCC2)cc1 (configuration not stated) | 9 | 74 | -59 | 9 | 71
CCOc1ccccc1NC(=O)C1=C(C)NC(=O)NC1c1cccc(OC)c1OC (configuration not stated) | -3 | 23* | 18 | 1 | 93
SMILES | HEK293 NFkB inh | SK-BR-3 tox 24h | Htt clearance | Jurkat viability | Her2 expr inh
CCC(Sc1nnnn1-c1ccccc1)C(=O)NC(C)c1ccccc1 (configuration not stated) | 21 | 95 | 71* | -1 | 80
Cc1cc(C)n(-c2nnc(C)n2/N=C/c2ccco2)n1 | . | 79 | . | . | 136
CC(C)N(C(=O)CSc1nnc(NC(=O)C2CCC2)s1)C(C)C | 8 | 42* | -42 | 4 | 115
Cc1cc(N2C(=O)C3C4C=CC(C4)C3C2=O)ccc1Br (configuration not stated) | 18 | 90 | -22 | -11 | 81
CCCOc1c(OC)cccc1C1CC(=O)Nc2cc(OC)c(OC)c(OC)c21 (configuration not stated) | 98* | 87 | -146 | 3 | 80
CC1(C)CC(=O)C2=C(C1)OC1=C(C(=O)CC(C)(C)C1)C2c1ccc(O)cc1O | -2 | . | -4 | 96* | -0.6*
CC1=C(C(=O)OCc2ccc3c(c2)OCO3)C(c2ccc(F)cc2)NC(=O)N1 (configuration not stated) | 45* | 96 | 52 | 84* | 54
COc1ccccc1-n1c(CNC(=O)COc2ccccc2)n[nH]c1=S | 14 | . | 17 | . | 111
COc1ccc(CNc2ccc(C(=O)O)cc2)cc1 | 0 | 108 | -7 | 5 | -30*
COc1ccc(-c2nnc3n2N=C(c2ccccc2)CS3)cc1OC | 6 | 24* | . | -4 | 16
O=C(NCc1cccs1)c1noc2c1CCCC2 | 17 | 80 | . | 68* | 85
